Measurements taken from ChEMBL document CHEMBL4406830, “Galloyl esters of trans-stilbenes are inhibitors of FASN with anticancer activity on non-small cell lung cancer cells” (Eur J Med Chem, 2019).

Legend:
[1] = molecular target: Fatty acid synthase (Homo sapiens) (UniProt P49327); experiment: Inhibition of FASN in human PC9 cells harboring FASN expression and EGFR delE746-A750 mutant assessed as disruption of AKT/FASN positive feedback loop by measuring decrease in FASN expression after 48 hrs by Western immunoblot assay; assay type: cell-based
Sequence of Fatty acid synthase (Homo sapiens) (P49327 whole entry, looked up): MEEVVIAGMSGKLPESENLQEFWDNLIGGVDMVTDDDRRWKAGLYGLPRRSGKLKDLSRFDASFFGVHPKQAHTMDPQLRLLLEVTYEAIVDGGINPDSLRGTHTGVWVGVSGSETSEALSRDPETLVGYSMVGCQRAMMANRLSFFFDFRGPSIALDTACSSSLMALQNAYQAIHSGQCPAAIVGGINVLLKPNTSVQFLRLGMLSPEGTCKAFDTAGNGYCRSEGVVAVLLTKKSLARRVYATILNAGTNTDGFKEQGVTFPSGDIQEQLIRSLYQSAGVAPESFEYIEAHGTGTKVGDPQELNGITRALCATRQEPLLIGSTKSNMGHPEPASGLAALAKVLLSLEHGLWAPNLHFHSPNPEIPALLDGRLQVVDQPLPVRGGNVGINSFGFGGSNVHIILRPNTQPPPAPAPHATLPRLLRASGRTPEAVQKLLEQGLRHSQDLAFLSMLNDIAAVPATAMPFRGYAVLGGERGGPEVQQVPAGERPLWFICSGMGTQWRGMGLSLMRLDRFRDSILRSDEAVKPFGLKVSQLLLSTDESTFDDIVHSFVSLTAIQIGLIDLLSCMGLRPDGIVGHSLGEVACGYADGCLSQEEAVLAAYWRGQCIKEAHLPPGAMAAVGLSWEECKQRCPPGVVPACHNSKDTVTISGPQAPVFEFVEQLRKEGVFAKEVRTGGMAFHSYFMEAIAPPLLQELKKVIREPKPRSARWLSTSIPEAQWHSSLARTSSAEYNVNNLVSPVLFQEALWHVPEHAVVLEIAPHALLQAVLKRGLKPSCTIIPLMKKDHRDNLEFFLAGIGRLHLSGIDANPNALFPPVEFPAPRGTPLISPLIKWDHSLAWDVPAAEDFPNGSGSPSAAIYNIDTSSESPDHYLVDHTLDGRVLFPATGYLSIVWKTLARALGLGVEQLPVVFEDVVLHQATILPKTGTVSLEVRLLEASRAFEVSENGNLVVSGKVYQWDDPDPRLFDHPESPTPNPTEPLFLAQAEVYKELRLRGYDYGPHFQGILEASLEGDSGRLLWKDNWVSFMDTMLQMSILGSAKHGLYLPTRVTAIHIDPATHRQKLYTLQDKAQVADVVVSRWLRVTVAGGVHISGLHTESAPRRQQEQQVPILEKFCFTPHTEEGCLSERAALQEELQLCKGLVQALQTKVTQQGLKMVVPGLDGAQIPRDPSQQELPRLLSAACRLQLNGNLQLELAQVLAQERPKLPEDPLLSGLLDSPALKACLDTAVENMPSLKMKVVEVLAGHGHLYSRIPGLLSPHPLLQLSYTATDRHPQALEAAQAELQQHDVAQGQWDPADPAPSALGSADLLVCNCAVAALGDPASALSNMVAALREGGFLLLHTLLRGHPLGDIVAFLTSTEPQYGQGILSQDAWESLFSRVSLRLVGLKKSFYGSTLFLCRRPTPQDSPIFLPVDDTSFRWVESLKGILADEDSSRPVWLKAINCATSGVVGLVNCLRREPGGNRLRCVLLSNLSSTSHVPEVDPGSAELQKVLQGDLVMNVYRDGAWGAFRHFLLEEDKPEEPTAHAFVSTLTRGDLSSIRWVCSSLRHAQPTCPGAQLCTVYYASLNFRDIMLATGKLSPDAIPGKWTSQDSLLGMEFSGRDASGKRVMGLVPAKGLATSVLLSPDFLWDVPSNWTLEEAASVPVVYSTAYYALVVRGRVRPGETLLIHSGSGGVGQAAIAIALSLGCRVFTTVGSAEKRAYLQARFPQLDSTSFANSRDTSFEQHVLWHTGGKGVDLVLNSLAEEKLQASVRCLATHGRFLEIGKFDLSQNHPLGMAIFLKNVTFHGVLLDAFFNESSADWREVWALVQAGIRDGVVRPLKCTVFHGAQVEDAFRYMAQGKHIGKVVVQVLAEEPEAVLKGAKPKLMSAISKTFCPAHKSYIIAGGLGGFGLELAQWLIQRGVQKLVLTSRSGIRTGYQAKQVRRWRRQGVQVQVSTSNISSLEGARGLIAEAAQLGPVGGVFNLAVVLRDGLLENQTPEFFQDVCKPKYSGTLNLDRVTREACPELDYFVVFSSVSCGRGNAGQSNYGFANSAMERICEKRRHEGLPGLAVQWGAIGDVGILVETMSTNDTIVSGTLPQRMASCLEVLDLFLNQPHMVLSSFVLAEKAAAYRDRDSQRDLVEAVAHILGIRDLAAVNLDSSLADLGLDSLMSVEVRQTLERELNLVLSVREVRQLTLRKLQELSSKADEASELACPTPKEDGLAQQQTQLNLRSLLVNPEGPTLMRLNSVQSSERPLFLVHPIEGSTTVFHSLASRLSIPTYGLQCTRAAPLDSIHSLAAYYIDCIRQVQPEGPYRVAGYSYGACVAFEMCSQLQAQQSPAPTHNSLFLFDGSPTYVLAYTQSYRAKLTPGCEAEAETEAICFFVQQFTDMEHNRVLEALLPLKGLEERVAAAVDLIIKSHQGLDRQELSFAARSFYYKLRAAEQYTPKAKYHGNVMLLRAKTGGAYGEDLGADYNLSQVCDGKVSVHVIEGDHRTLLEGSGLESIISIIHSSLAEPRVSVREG
Outline: (§1)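 PC-9 or H1703 cells were seeded at 8 × 10^5 per 100 mm dish and treated for 48 h at 1 or 5 µM (or 5, 50 and 100 µM). RIPA lysates were BCA-quantified and run on 8% SDS-PAGE, then transferred to PVDF. Blots were probed for FASN, AKT, phospho-AKT S473 and GAPDH and detected by ECL. Bands were quantified by densitometry and normalised to vehicle control.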

[2] = molecular target: Fatty acid synthase (Homo sapiens) (UniProt P49327); experiment: Inhibition of FASN in human NCI-H1703 cells expressing FASN assessed as disruption of AKT/FASN positive feedback loop by measuring decrease in AKT expression at 5 uM after 48 hrs by Western immunoblot based densitometric assay relative to control; assay type: cell-based; outline: as §1

| Compound | inhibition [1] | Ratio [2] |
| --- | --- | --- |
| O=C(Oc1ccc(/C=C/c2cccc(OC(=O)c3cc(O)c(O)c(O)c3)c2)cc1)c1cc(O)c(O)c(O)c1 | Dose-dependent effect | 0.11 |
| O=C(Oc1ccc(/C=C/c2ccc(OC(=O)c3cc(O)c(O)c(O)c3)cc2)cc1)c1cc(O)c(O)c(O)c1 | Dose-dependent effect | 0.01 |
